Test results published in ChEMBL document CHEMBL4145497, “Discovery of 2-aminothiazolyl berberine derivatives as effectively antibacterial agents toward clinically drug-resistant Gram-negative Acinetobacter baumanii” (Eur J Med Chem, 2018).
≈ marks a conversion by molar mass, not a printed value.

Key:
Pichia norvegensis = experiment: Antifungal activity against Candida mycoderma ATCC 96918 by CLSI two fold serial dilution method; assay type: functional
Pseudomonas aeruginosa [1] = experiment: Antibacterial activity against Pseudomonas aeruginosa ATCC 27853 after 18 to 24 hrs by CLSI two fold serial dilution method; assay type: functional
Staphylococcus aureus [2] = experiment: Antibacterial activity against Staphylococcus aureus ATCC 25923 after 18 to 24 hrs by CLSI two fold serial dilution method; assay type: functional
Micrococcus luteus = experiment: Antibacterial activity against Micrococcus luteus ATCC 4698 after 18 to 24 hrs by CLSI two fold serial dilution method; assay type: functional
Escherichia coli [3] = experiment: Antibacterial activity against Escherichia coli DH52 after 18 to 24 hrs by CLSI two fold serial dilution method; assay type: functional
Candida albicans [4] = experiment: Antifungal activity against Candida albicans ATCC 76615 by CLSI two fold serial dilution method; assay type: functional
Candida parapsilosis = experiment: Antifungal activity against Candida parapsilosis ATCC 22019 by CLSI two fold serial dilution method; assay type: functional; details: Lodderomyces parapsilosis
Saccharomyces cerevisiae = experiment: Antifungal activity against Saccharomyces cerevisiae ATCC 9763 by CLSI two fold serial dilution method; assay type: functional
Aspergillus flavus = experiment: Antifungal activity against Aspergillus flavus ATCC 204304 by CLSI two fold serial dilution method; assay type: functional
Cyberlindnera jadinii = experiment: Antifungal activity against Candida utilis ATCC 9950 by CLSI two fold serial dilution method; assay type: functional; details: Williopsis jadinii
Bacillus subtilis = experiment: Antibacterial activity against Bacillus subtilis ATCC 21216 after 18 to 24 hrs by CLSI two fold serial dilution method; assay type: functional
[5] = Aqueous solubility of the compound in phosphate buffer at pH 7.4 after 3 hrs by UV detection assay; assay type: physicochemical
In short: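 Water solubility measured at physiological pH, with berberine as the control.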

Candida tropicalis = experiment: Antifungal activity against drug-resistant Candida tropicalis by CLSI two fold serial dilution method; assay type: functional
Staphylococcus aureus [6] = experiment: Antibacterial activity against methicillin-resistant Staphylococcus aureus N315 after 18 to 24 hrs by CLSI two fold serial dilution method; assay type: functional
Acinetobacter baumannii = experiment: Antibacterial activity against drug-resistant Acinetobacter baumannii after 18 to 24 hrs by CLSI two fold serial dilution method; assay type: functional
Klebsiella pneumoniae = experiment: Antibacterial activity against drug-resistant Klebsiella pneumoniae after 18 to 24 hrs by CLSI two fold serial dilution method; assay type: functional
Candida albicans [7] = experiment: Antifungal activity against drug-resistant Candida albicans by CLSI two fold serial dilution method; assay type: functional
Enterococcus faecalis = experiment: Antibacterial activity against drug-resistant Enterococcus faecalis after 18 to 24 hrs by CLSI two fold serial dilution method; assay type: functional
Escherichia coli [8] = experiment: Antibacterial activity against drug-resistant Escherichia coli after 18 to 24 hrs by CLSI two fold serial dilution method; assay type: functional
Aspergillus fumigatus = experiment: Antifungal activity against drug-resistant Aspergillus fumigatus by CLSI two fold serial dilution method; assay type: functional
Pseudomonas aeruginosa [9] = experiment: Antibacterial activity against drug-resistant Pseudomonas aeruginosa after 18 to 24 hrs by CLSI two fold serial dilution method; assay type: functional

## C=CCOc1c(OC)cc(/C=N/Nc2nccs2)c2c1CN1CCc3cc4c(cc3C1C2)OCO4 (configuration not stated)
Pichia norvegensis
  MIC: 520 µM (≈ 255 µg/mL)
Pseudomonas aeruginosa [1]
  MIC: 260 µM (≈ 128 µg/mL)
Staphylococcus aureus [2]
  MIC: 30 µM (≈ 14.7 µg/mL)
Micrococcus luteus
  MIC: 130 µM (≈ 63.8 µg/mL)
Escherichia coli [3]
  MIC: 130 µM (≈ 63.8 µg/mL)
Candida albicans [4]
  MIC: 130 µM (≈ 63.8 µg/mL)
Candida parapsilosis
  MIC: 70 µM (≈ 34.3 µg/mL)
Saccharomyces cerevisiae
  MIC: 1040 µM (≈ 510 µg/mL)
Aspergillus flavus
  MIC: 260 µM (≈ 128 µg/mL)
Cyberlindnera jadinii
  MIC: 130 µM (≈ 63.8 µg/mL)
Bacillus subtilis
  MIC: 520 µM (≈ 255 µg/mL)
[5]
  solubility at 3 h: 7020 to 10200 µg/mL (≈ 14.3 to 20.8 mM)

## COc1cc(/C=N/Nc2nccs2)c2c(c1O)CN1CCc3cc4c(cc3C1C2)OCO4 (configuration not stated)
Pichia norvegensis
  MIC: 140 µM (≈ 63.1 µg/mL)
Pseudomonas aeruginosa [1]
  MIC: 140 µM (≈ 63.1 µg/mL)
Staphylococcus aureus [2]
  MIC: 140 µM (≈ 63.1 µg/mL)
Micrococcus luteus
  MIC: 70 µM (≈ 31.5 µg/mL)
Escherichia coli [3]
  MIC: 280 µM (≈ 126 µg/mL)
Candida albicans [4]
  MIC: 140 µM (≈ 63.1 µg/mL)
Candida parapsilosis
  MIC: 40 µM (≈ 18 µg/mL)
Saccharomyces cerevisiae
  MIC: 570 µM (≈ 257 µg/mL)
Aspergillus flavus
  MIC: 280 µM (≈ 126 µg/mL)
Cyberlindnera jadinii
  MIC: 280 µM (≈ 126 µg/mL)
Bacillus subtilis
  MIC: 140 µM (≈ 63.1 µg/mL)
[5]
  solubility at 3 h: 1660 µg/mL (≈ 3.68 mM)

## CCCCOc1c(OC)cc(/C=N/Nc2nccs2)c2c1CN1CCc3cc4c(cc3C1C2)OCO4 (configuration not stated)
Pichia norvegensis
  MIC: 250 µM (≈ 127 µg/mL)
Pseudomonas aeruginosa [1]
  MIC: 250 µM (≈ 127 µg/mL)
Staphylococcus aureus [2]
  MIC: 60 µM (≈ 30.4 µg/mL)
Micrococcus luteus
  MIC: 250 µM (≈ 127 µg/mL)
Escherichia coli [3]
  MIC: 60 µM (≈ 30.4 µg/mL)
Candida albicans [4]
  MIC: 250 µM (≈ 127 µg/mL)
Candida parapsilosis
  MIC: 8 µM (≈ 4.05 µg/mL)
Saccharomyces cerevisiae
  MIC: 510 µM (≈ 258 µg/mL)
Aspergillus flavus
  MIC: 510 µM (≈ 258 µg/mL)
Cyberlindnera jadinii
  MIC: 250 µM (≈ 127 µg/mL)
Bacillus subtilis
  MIC: 250 µM (≈ 127 µg/mL)
[5]
  solubility at 3 h: 7020 to 10200 µg/mL (≈ 13.9 to 20.1 mM)

## COc1cc(/C=N/Nc2nccs2)c2c(c1OCCO)CN1CCc3cc4c(cc3C1C2)OCO4 (configuration not stated)
Pichia norvegensis
  MIC: 520 µM (≈ 257 µg/mL)
Pseudomonas aeruginosa [1]
  MIC: 130 µM (≈ 64.3 µg/mL)
Staphylococcus aureus [2]
  MIC: 130 µM (≈ 64.3 µg/mL)
Micrococcus luteus
  MIC: 260 µM (≈ 129 µg/mL)
Escherichia coli [3]
  MIC: 130 µM (≈ 64.3 µg/mL)
Candida albicans [4]
  MIC: 260 µM (≈ 129 µg/mL)
Candida parapsilosis
  MIC: 30 µM (≈ 14.8 µg/mL)
Saccharomyces cerevisiae
  MIC: 520 µM (≈ 257 µg/mL)
Aspergillus flavus
  MIC: 1040 µM (≈ 514 µg/mL)
Cyberlindnera jadinii
  MIC: 520 µM (≈ 257 µg/mL)
Bacillus subtilis
  MIC: 260 µM (≈ 129 µg/mL)
[5]
  solubility at 3 h: 7020 to 10200 µg/mL (≈ 14.2 to 20.6 mM)

## COc1cc(/C=N/NC(N)=S)c2c(c1OCc1ccccc1F)CN1CCc3cc4c(cc3C1C2)OCO4 (configuration not stated)
Pichia norvegensis
  MIC: 240 µM (≈ 128 µg/mL)
Candida tropicalis
  MIC: 120 µM (≈ 64.2 µg/mL)
Staphylococcus aureus [6]
  MIC: 30 µM (≈ 16 µg/mL)
Pseudomonas aeruginosa [1]
  MIC: 480 µM (≈ 257 µg/mL)
Acinetobacter baumannii
  MIC: 4 µM (≈ 2.14 µg/mL)
Staphylococcus aureus [2]
  MIC: 30 µM (≈ 16 µg/mL)
Klebsiella pneumoniae
  MIC: 480 µM (≈ 257 µg/mL)
Micrococcus luteus
  MIC: 240 µM (≈ 128 µg/mL)
Escherichia coli [3]
  MIC: 240 µM (≈ 128 µg/mL)
Candida albicans [7]
  MIC: 480 µM (≈ 257 µg/mL)
Enterococcus faecalis
  MIC: 240 µM (≈ 128 µg/mL)
Candida albicans [4]
  MIC: 480 µM (≈ 257 µg/mL)
Candida parapsilosis
  MIC: 240 µM (≈ 128 µg/mL)
Saccharomyces cerevisiae
  MIC: 960 µM (≈ 513 µg/mL)
Aspergillus flavus
  MIC: 480 µM (≈ 257 µg/mL)
Escherichia coli [8]
  MIC: 240 µM (≈ 128 µg/mL)
Cyberlindnera jadinii
  MIC: 480 µM (≈ 257 µg/mL)
Bacillus subtilis
  MIC: 240 µM (≈ 128 µg/mL)
Aspergillus fumigatus
  MIC: 4 µM (≈ 2.14 µg/mL)
Pseudomonas aeruginosa [9]
  MIC: 480 µM (≈ 257 µg/mL)

## COc1cc(/C=N/Nc2nccs2)c2c(c1OCc1ccccc1F)CN1CCc3cc4c(cc3C1C2)OCO4 (configuration not stated)
Pichia norvegensis
  MIC: 460 µM (≈ 257 µg/mL)
Pseudomonas aeruginosa [1]
  MIC: 460 µM (≈ 257 µg/mL)
Staphylococcus aureus [2]
  MIC: 60 µM (≈ 33.5 µg/mL)
Micrococcus luteus
  MIC: 230 µM (≈ 128 µg/mL)
Escherichia coli [3]
  MIC: 230 µM (≈ 128 µg/mL)
Candida albicans [4]
  MIC: 230 µM (≈ 128 µg/mL)
Candida parapsilosis
  MIC: 230 µM (≈ 128 µg/mL)
Saccharomyces cerevisiae
  MIC: 920 µM (≈ 514 µg/mL)
Aspergillus flavus
  MIC: 920 µM (≈ 514 µg/mL)
Cyberlindnera jadinii
  MIC: 460 µM (≈ 257 µg/mL)
Bacillus subtilis
  MIC: 460 µM (≈ 257 µg/mL)
[5]
  solubility at 3 h: 374 to 3190 µg/mL (≈ 0.669 to 5.71 mM)

## CCCCOc1c(OC)cc(/C=N/NC(N)=S)c2c1CN1CCc3cc4c(cc3C1C2)OCO4 (configuration not stated)
Pichia norvegensis
  MIC: 130 µM (≈ 62.7 µg/mL)
Candida tropicalis
  MIC: 270 µM (≈ 130 µg/mL)
Staphylococcus aureus [6]
  MIC: 130 µM (≈ 62.7 µg/mL)
Pseudomonas aeruginosa [1]
  MIC: 130 µM (≈ 62.7 µg/mL)
Acinetobacter baumannii
  MIC: 70 µM (≈ 33.8 µg/mL)
Staphylococcus aureus [2]
  MIC: 130 µM (≈ 62.7 µg/mL)
Klebsiella pneumoniae
  MIC: 130 µM (≈ 62.7 µg/mL)
Micrococcus luteus
  MIC: 270 µM (≈ 130 µg/mL)
Escherichia coli [3]
  MIC: 270 µM (≈ 130 µg/mL)
Candida albicans [7]
  MIC: 130 µM (≈ 62.7 µg/mL)
Enterococcus faecalis
  MIC: 130 µM (≈ 62.7 µg/mL)
Candida albicans [4]
  MIC: 130 µM (≈ 62.7 µg/mL)
Candida parapsilosis
  MIC: 130 µM (≈ 62.7 µg/mL)
Saccharomyces cerevisiae
  MIC: 530 µM (≈ 256 µg/mL)
Aspergillus flavus
  MIC: 270 µM (≈ 130 µg/mL)
Escherichia coli [8]
  MIC: 270 µM (≈ 130 µg/mL)
Cyberlindnera jadinii
  MIC: 130 µM (≈ 62.7 µg/mL)
Bacillus subtilis
  MIC: 270 µM (≈ 130 µg/mL)
Aspergillus fumigatus
  MIC: 270 µM (≈ 130 µg/mL)
Pseudomonas aeruginosa [9]
  MIC: 270 µM (≈ 130 µg/mL)

## CCCCCCCCCCOc1c(OC)cc(/C=N/Nc2nccs2)c2c1CN1CCc3cc4c(cc3C1C2)OCO4 (configuration not stated)
Pichia norvegensis
  MIC: 430 µM (≈ 254 µg/mL)
Pseudomonas aeruginosa [1]
  MIC: 220 µM (≈ 130 µg/mL)
Staphylococcus aureus [2]
  MIC: 110 µM (≈ 65 µg/mL)
Micrococcus luteus
  MIC: 220 µM (≈ 130 µg/mL)
Escherichia coli [3]
  MIC: 220 µM (≈ 130 µg/mL)
Candida albicans [4]
  MIC: 220 µM (≈ 130 µg/mL)
Candida parapsilosis
  MIC: 220 µM (≈ 130 µg/mL)
Saccharomyces cerevisiae
  MIC: 430 µM (≈ 254 µg/mL)
Aspergillus flavus
  MIC: 430 µM (≈ 254 µg/mL)
Cyberlindnera jadinii
  MIC: 220 µM (≈ 130 µg/mL)
Bacillus subtilis
  MIC: 220 µM (≈ 130 µg/mL)
[5]
  solubility at 3 h: 61 µg/mL (≈ 0.103 mM)

## C=CCOc1c(OC)cc(/C=N/NC(N)=S)c2c1CN1CCc3cc4c(cc3C1C2)OCO4 (configuration not stated)
Pichia norvegensis
  MIC: 270 µM (≈ 126 µg/mL)
Candida tropicalis
  MIC: 70 µM (≈ 32.7 µg/mL)
Staphylococcus aureus [6]
  MIC: 70 µM (≈ 32.7 µg/mL)
Pseudomonas aeruginosa [1]
  MIC: 140 µM (≈ 65.3 µg/mL)
Acinetobacter baumannii
  MIC: 70 µM (≈ 32.7 µg/mL)
Staphylococcus aureus [2]
  MIC: 70 µM (≈ 32.7 µg/mL)
Klebsiella pneumoniae
  MIC: 550 µM (≈ 257 µg/mL)
Micrococcus luteus
  MIC: 270 µM (≈ 126 µg/mL)
Escherichia coli [3]
  MIC: 140 µM (≈ 65.3 µg/mL)
Candida albicans [7]
  MIC: 140 µM (≈ 65.3 µg/mL)
Enterococcus faecalis
  MIC: 140 µM (≈ 65.3 µg/mL)
Candida albicans [4]
  MIC: 140 µM (≈ 65.3 µg/mL)
Candida parapsilosis
  MIC: 30 µM (≈ 14 µg/mL)
Saccharomyces cerevisiae
  MIC: 550 µM (≈ 257 µg/mL)
Aspergillus flavus
  MIC: 270 µM (≈ 126 µg/mL)
Escherichia coli [8]
  MIC: 140 µM (≈ 65.3 µg/mL)
Cyberlindnera jadinii
  MIC: 270 µM (≈ 126 µg/mL)
Bacillus subtilis
  MIC: 270 µM (≈ 126 µg/mL)
Aspergillus fumigatus
  MIC: 70 µM (≈ 32.7 µg/mL)
Pseudomonas aeruginosa [9]
  MIC: 140 µM (≈ 65.3 µg/mL)
